test system: E. coli BW25113 ΔtolC growth inhibition, OD615; assay: growth inhibitors of E. coli tolC mutant, dose response, strain BW25113 ΔtolC::kan (AID 617)
Procedure, shortened: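 Material: E. coli BW25113 ΔtolC::kan bacteria; input: inoculum from 1:1000-diluted 1.5 h subculture; medium: kanamycin-containing LB broth, 50 µg/mL; dosing: compounds in serially diluted dose-response series; incubation: 20 h exposure at 37 °C; measured by: absorbance at 615 nm; control set: chloramphenicol control, 30 µM final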

In order of falling IC50:
1. CCOC(=O)c1cccc2c1-c1ccccc1/C2=N/O  97.1 µM
2. O=C(Nc1ccc2oc(Cc3ccc(Cl)cc3)nc2c1)c1cccnc1  53.9 µM
3. Cc1cc(SCC#N)n2nc(C)c(-c3ccccc3)c2n1  48.5 µM
4. Cc1cc(C)c(C#N)c(SCS(=O)c2ccc(C(C)(C)C)cc2)n1 (stereo not given)  40.1 µM
5. CCSCC1COC(c2cccn2Cc2ccc(C)cc2)=N1 (stereo not given)  39.4 µM
6. CCOc1ccc2nc(N3CCCN(C(=O)Nc4ccccc4C)CC3)c(C#N)cc2c1  36.3 µM
7. CN(C)c1ccc(/C=N/n2ncc3ccccc32)cc1  34.6 µM
8. Cc1cc2n(n1)C(c1ccc3c(c1)OCO3)Nc1c(C)cccc1-2 (stereo not given)  29.6 µM
9. CCOC(=O)c1cc2c(ccn2C)n1Cc1ccccc1C  27.3 µM
10. Clc1ccc2nc(CN3CCCc4ccccc43)cn2c1  25.8 µM
11. COc1ccc(OC)c(C(=O)COC(=O)c2cc(C)oc2C)c1  25.1 µM
12. COc1ccc(-c2noc(CCCc3ccccc3)n2)cc1OC  23.1 µM
13. CSCCOC(=O)C1=C(C)NC(=O)CC1c1ccccc1Cl (stereo not given)  22.9 µM
14. Cc1ccc(-c2csc(N(CC3CCCO3)C(=O)c3ccco3)n2)cc1 (stereo not given)  20.8 µM
15. Cc1cc(NC(=O)c2noc3c2CCCC3)nn1Cc1ccc(Cl)cc1  18.4 µM
16. CCCCC(=O)Nc1cccc(-c2nnc(-c3ccccc3)o2)c1  16.9 µM
17. O=C(Nc1nnc(-c2ccccc2Cl)o1)c1cccnc1  16.7 µM
18. Cc1csc(NC(=O)CSc2ncnc3c2cnn3-c2ccccc2Cl)n1  16.4 µM
19. CC(C)(C)c1ccc(-c2nnc(SCCC#N)n2C2CCCC2)cc1  15.8 µM
20. CCOC(=O)c1cc2sccc2n1CC(=O)N1CCCc2ccccc21  15.1 µM
21. CCOC(=O)C1CCN(c2nc3cc(OC)ccc3cc2C#N)CC1  14.9 µM
22. Cc1ccccc1-c1nc(CN2CCC(C(=O)NCCC3=CCCCC3)CC2)c(C)o1  13.9 µM
23. CCc1ccccc1N(C)C(=O)CCc1nc(-c2ccc(C)cc2)no1  13.8 µM
24. CCCOC(=O)c1ccc(Oc2cn[nH]c2-c2ccc(OCC)cc2O)cc1  13.6 µM
25. COc1ccccc1OCC(=O)N(Cc1nc(-c2ccccc2)no1)C1CCCCC1  12.7 µM
26. C#CCSc1nnc(-c2cccc3ccccc23)o1  12.2 µM
27. C(=C\c1ccccc1)/CSc1nnc(-c2ccccn2)n1Cc1ccco1  12 µM
28. c1ccc(-c2oc3ncnc(NCCN4CCOCC4)c3c2-c2ccccc2)cc1  11.8 µM
29. COc1cc(-c2nc(Cc3ccccc3Cl)no2)cc(OC)c1OC  11.5 µM
30. O=S(=O)(c1ccccc1)c1nc(-c2ccco2)oc1N1CCCCCC1  11.2 µM
31. CN(c1ccccc1)C(c1ccc(F)cc1)c1nnnn1C1CCCC1 (stereo not given)  11.1 µM
32. CCCCc1cc(O)c(CCCC)c(O)c1  10.9 µM
33. COc1ccc2[nH]c3c(=O)n(CCCCC(=O)N4CCC(C(N)=O)CC4)c(=S)[nH]c3c2c1  10.7 µM
34. Oc1ccc(Br)cc1-c1nc2cnccn2c1NC1CCCC1  10.5 µM
35. CCOC(=O)c1ccc(NC(=O)CCc2nc(-c3ccccc3Cl)no2)cc1  10.4 µM
36. O=C(c1cc2nc(-c3ccco3)cc(C(F)(F)F)n2n1)N1CCN(c2ccc(F)cc2)CC1  10.2 µM
37. COc1ccc(S(=O)(=O)Nc2ccccc2C(=O)NCc2ccco2)cc1Br  9.63 µM
38. O=C(CN1CCN(S(=O)(=O)c2ccc(F)cc2)CC1)Nc1ccc(Cl)c(C(F)(F)F)c1  9.07 µM
39. Cc1cc(NC(=O)Cn2nnc3sc4c(c3c2=O)CCC(C(C)(C)C)C4)no1 (stereo not given)  7.77 µM
40. Cc1onc(-c2ccccc2Cl)c1C(=O)Nc1sc2c(c1C#N)CCC2  7.5 µM
41. O=C(Cc1ccccc1F)Nc1nc(-c2cccs2)cs1  6.95 µM
42. c1ccc(CN2CCN(c3nc(-c4ccccc4)nc(-n4ccnc4)n3)CC2)cc1  6.13 µM
43. N#Cc1nc(-c2ccc(OCc3ccccc3)cc2)oc1NCCCn1ccnc1  6.08 µM
44. O=S(=O)(Nc1ccc(S(=O)(=O)N2CCCCC2)cc1)c1ccc(Br)s1  4.39 µM
45. CC(=O)c1c(C)n([O-])c2ccccc2[n+]1=O  3.89 µM
46. O=S(=O)(Nc1nc2ccccc2s1)c1ccc(Br)s1  3.88 µM
47. O=C(c1cccc(COc2ccc(Cl)cc2Cl)c1)N1CCN(c2ccccn2)CC1  3.82 µM
48. COc1ccccc1-c1nnc(NC(=O)c2ccc(S(=O)(=O)N(C)C)cc2)o1  3.77 µM
49. O=C(Nc1cccc(C(F)(F)F)c1)N1CCC(c2nc(-c3ccc(F)cc3)no2)CC1  3.75 µM
50. O=C(CC1CCCCC1)c1c(O)c2ccccc2oc1=O  1.72 µM
51. CCOC(=O)N1CCC(c2cc(=O)n3[nH]c(C)c(-c4ccc(F)cc4)c3n2)CC1  1.68 µM
52. O=S1(=O)Nc2c(ccc3cccnc23)-c2ccccc21  1.31 µM
53. O=C1CC(O)(C(F)(F)F)Oc2c1ccc1ccccc21 (stereo not given)  1.19 µM
54. O=C(NC1CCCCC1)c1sc(=S)n2c1[nH]c(=O)c1ccccc12  0.83 µM
55. CCOC(=O)c1cnn(-c2nc3sc4c(c3c(=O)[nH]2)CCCC4)c1N  0.28 µM

Reference: PubChem BioAssay AID617 (SRMLSC, 2007)
